CYP2C19 act: human CYP2C19 activators, primary screen, biochemical, luminescence | activation factor at 5 µM | Cytochrome P450 2C19 (Homo sapiens), P33261 | AID 1025, 2008 | recombinant CYP2C19, luciferin-H EGE luminescence; active compounds read high; 0 = fully inhibited enzyme, 1 = untreated enzyme | 96,000 tested, under 10 active;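 active = activation factor of at least 2 at 5 µM in the primary screen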
Target sequence (P33261 whole entry, looked up): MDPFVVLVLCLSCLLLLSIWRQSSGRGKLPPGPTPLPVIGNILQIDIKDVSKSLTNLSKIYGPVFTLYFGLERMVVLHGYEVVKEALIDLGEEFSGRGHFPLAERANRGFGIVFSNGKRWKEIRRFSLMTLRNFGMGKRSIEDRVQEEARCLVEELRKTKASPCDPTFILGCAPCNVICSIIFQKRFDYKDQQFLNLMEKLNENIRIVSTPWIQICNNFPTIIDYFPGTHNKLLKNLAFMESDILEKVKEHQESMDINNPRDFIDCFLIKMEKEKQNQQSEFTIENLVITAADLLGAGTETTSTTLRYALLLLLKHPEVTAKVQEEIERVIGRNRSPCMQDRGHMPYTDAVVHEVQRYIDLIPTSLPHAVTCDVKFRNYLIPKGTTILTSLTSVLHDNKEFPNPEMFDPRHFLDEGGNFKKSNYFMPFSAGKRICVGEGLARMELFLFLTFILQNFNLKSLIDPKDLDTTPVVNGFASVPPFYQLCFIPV
CYP2C9 act: human CYP2C9 activators, primary screen, biochemical, luminescence; Cytochrome P450 2C9 (Homo sapiens), P11712; recombinant CYP2C9, luciferin-H conversion; active compounds read high; factor 1 = untreated enzyme, 0 = blocked; activation factor at 5 µM; 1.4% of 96,000 active; AID 1024, 2008;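 active = activation factor of 2 or more for CYP2C9 at a 5 µM dose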
Ecoli tolC: growth inhibitors of E. coli tolC mutant, primary screen, strain BW25113 ΔtolC::kan, 384-well; 2.2% of 65,000 active; growth inhibition, % at 10 µM (by protocol); AID 573, 2007; OD615;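 active = growth inhibition at or above a cutoff equal to the mean over every tested compound plus 3 SD, cut at about 60% in these data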;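 note: growth measured after 20 h incubation at 37 °C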
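System: E. coli ΔtolC::kan strain BW25113; Buffer or medium: LB broth supplemented with 50 µg/mL kanamycin; Compound: 10 µM final, single dose; Incubation: bacterial growth with compound for 20 h at 37 °C; Signal: A615 absorbance measurement; Evaluation: growth inhibition in percent.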
Ecoli WT expand: growth inhibitors of wild-type E. coli, primary screen, strain BW25113, expanded library, OD600. growth inhibition, % at 100 µM. 0.15% of 98,000 active. OD600 absorbance;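 active = growth inhibition above about 50% at one test dose, limit read from the data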;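 note: growth measured after 20 h incubation at 37 °C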
CYP2C19 inhib: blockers of cytochrome P450 2C19 activity – biochemical, luminescence, ADME assay, primary screen; CYP2C19 Supersomes, luciferin-H EGE luminescence, 30 min; inhibition, % at 5 µM; 21% of 96,000 active; AID 778, 2007;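 active = CYP2C19 inhibition above a set limit at 5 µM in the primary screen, cut at about 50% in these data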
CYP2C9 inh: blockers of cytochrome P450 2C9 activity – biochemical, luminescence, ADME assay, primary screen | AID 777, 2007 | 20% of 96,000 active | inhibition, % at 5 µM | CYP2C9 Supersomes, luciferin-H conversion;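 active = blocking of liver enzyme CYP2C9 beyond about 50% at 5 µM, limit read from the data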
Of the large screens only hits and unclear results are named; the others gave an inactive call. Most compounds without a hit are left out; they make up all but 29% or so of the library.

CCn1cc(/C=C(/C#N)S(=O)(=O)c2ccccc2)cn1	CYP2C9 act 3
COC(=O)C(Cc1ccccc1)NC(=O)CSc1nc(N)cc(=O)[nH]1 (stereo unspecified)	none
CN(C)CCCNC(=O)c1ccc(Cl)c(S(=O)(=O)N(C)c2ccccc2)c1	CYP2C19 inhib 97 (no result: Ecoli tolC)
CC(CC#CCN1CCOCC1)OCCC#N (stereo unspecified)	none
Cc1cc(C)c2cc(C#N)c(SCC(=O)NCc3ccco3)nc2c1	CYP2C9 inh 71.2
O=C(CCN1C(=O)C2CC=C(Cl)CC2C1=O)N1CCCCC1 (stereo unspecified)	none
O=S(=O)(NC1CCCCC1NS(=O)(=O)c1ccc(F)cc1)c1ccc(F)cc1 (stereo unspecified)	CYP2C19 inhib 62.2, CYP2C9 inh 86.6
Cc1ccc(NC(=S)NNC(=O)c2cn(C)nc2C)cc1	none (no result: Ecoli tolC)
COC(=O)C1C(c2ccccc2)C(C(=O)N2CCN(C)CC2)C1c1ccccc1 (stereo unspecified)	none
CC(C)=CC(=O)Nc1ccc2c(c1)OCO2	none
CC(C)Oc1ccc(N2CC(C(=O)Nc3ccc4c(c3)OCO4)CC2=O)cc1 (stereo unspecified)	none
Cc1nnc(SCC(=O)Nc2nsc(-c3ccc(Cl)cc3)n2)s1	none (no result: Ecoli tolC)
CCOc1ccc(S(=O)(=O)NCc2ccccn2)cc1	CYP2C19 inhib 74 (no result: Ecoli tolC)
Cc1occc1-c1nnc(SCC(=O)N(C)CCC#N)n1N	none (no result: Ecoli tolC)
CCn1cc(C(=O)OCC(=O)OC2CC(C)CCC2C(C)C)c(=O)c2ccc(C)nc21 (stereo unspecified)	Ecoli tolC 84, CYP2C19 inhib 75
O=C(C1CCN(S(=O)(=O)N2CCC3(CC2)OCCO3)CC1)N1CCN(Cc2ccccc2)CC1	none
COc1ccc(-c2nnc(SCC(=O)Nc3cc(C)on3)n2C)cc1OC	none
O=c1cc(CN2CCN(c3ccccc3F)CC2)c2cc3c(cc2o1)CCCC3	none (no result: Ecoli tolC)
C/C(=N\N=C(/N)SC1CC(=O)N(c2cccc(Cl)c2)C1=O)c1cccs1 (stereo unspecified)	CYP2C9 inh 60.7 (no result: Ecoli tolC)
Cc1ccc(/C=C/C2=Cc3c(sc(NC(=O)CSc4n[nH]c(N)n4)c3C#N)C(C)(C)C2)o1	CYP2C9 inh 90.6
CN(C)c1ccc(CN2CCCCCC2)cc1	CYP2C19 inhib 55, CYP2C9 inh 67
CCc1nnc(NC(=O)C2CCCN(S(=O)(=O)c3ccccc3)C2)s1 (stereo unspecified)	CYP2C19 inhib 63.9 (no result: Ecoli tolC)
O=C(C1CC(c2ccc(F)cc2)=NO1)N1CCN(c2ccccc2)CC1 (stereo unspecified)	none
CCOC(=O)c1nnn(-c2nc(N3CCCC3)nc(N3CCCC3)n2)c1-c1ccccc1	CYP2C19 inhib 51.0
CC(C)c1nc(SCc2c(F)cccc2Cl)c2c(=O)n(C)c(=O)n(C)c2n1	CYP2C9 inh 67.2
O=C(CSc1nnc(-c2ccc(O)cc2)n1Cc1ccco1)N1CCc2ccccc2C1	CYP2C19 inhib 62, CYP2C9 inh 50
CN(C)CCCNc1ncnc2c1cnn2-c1ccccc1	none
Fc1ccccc1/C=N/n1cnnc1	none
O=c1c2c3c(sc2n2cnnc2n1C1CCCCC1)CCC3	none (no result: Ecoli WT expand)
CC(=O)N=c1cccc(NC(C)=O)n1O	none
O=C(c1cccs1)c1coc2ccc(O)c(CN3CCOCC3)c12	CYP2C19 inhib 65, CYP2C9 inh 73
Cc1c([N+](=O)[O-])c(C(=O)Nc2ccc3c(c2)OCCO3)nn1C	CYP2C19 inhib 68 (no result: Ecoli tolC)
O=C(CSc1ccccc1)Nc1ccccc1C(=O)O	none (no result: Ecoli tolC)
COc1ccc2c(c1)OCC1=C2CCC2(C)C(=O)CC=C12 (stereo unspecified)	CYP2C9 inh 64
CCOc1cc(C(=O)CSc2nnc(CNc3ccc(Cl)cc3)o2)ccc1NC(=O)CC	none
CCCC(c1nnnn1CC(=O)OCC)N(Cc1cc2c(C)cc(C)cc2[nH]c1=O)C1CCCC1 (stereo unspecified)	none
COC(=O)c1ccc(Sc2ccccc2NS(=O)(=O)c2ccc(NC(C)=O)cc2)nc1	CYP2C19 inhib 61, CYP2C9 inh 80 (no result: Ecoli tolC)
CCOc1ccccc1NS(=O)(=O)c1cccc2nsnc12	CYP2C19 inhib 91.2 (no result: Ecoli tolC)
CCOC(=O)N1CCN(Cc2nc(N)nc(Nc3ccc(OC)cc3)n2)CC1	none (no result: Ecoli tolC)
N#Cc1c(-c2ccccc2)cc(C2CC2)nc1N	CYP2C19 inhib 80
COc1ccc(CCNS(=O)(=O)c2ccc3c(c2)OCCO3)cc1OC	CYP2C19 inhib 84.5
O=S(=O)(Nc1nc(CN2CCOCC2)nc2sc3c(c12)CCCC3)c1cc(F)ccc1F	CYP2C9 inh 62.6
Cc1ccc(C2CN=NC23CCc2ccccc2C3=O)cc1 (stereo unspecified)	CYP2C19 inhib 75 (no result: Ecoli tolC)
Cc1cc(C(=O)Nc2ccc3c(c2)OCCO3)c(C)o1	none
COc1ccc(C(CC(=O)NCCCN2CCOCC2)NS(=O)(=O)c2ccc(C)cc2)cc1 (stereo unspecified)	none
O=S(Cc1ccc(Br)cc1)Cc1nnc(SCc2c(Cl)cccc2Cl)n1-c1ccccc1 (stereo unspecified)	CYP2C19 inhib 88, CYP2C9 inh 80 (no result: Ecoli tolC)
COc1ccc2nc(-c3ccco3)c(-c3ccco3)nc2c1	CYP2C9 inh 56 (no result: Ecoli tolC)
COc1ccccc1N1CCN(S(=O)(=O)c2cccc(F)c2)CC1	CYP2C19 inhib 96, CYP2C9 inh 89
COc1cccc(C2Nc3cc(Cl)c(S(N)(=O)=O)cc3S(=O)(=O)N2)c1 (stereo unspecified)	none (no result: Ecoli tolC)
Cc1cc(S(=O)(=O)N(Cc2ccccc2)Cc2ccc(N(C)C)cc2)ccc1-n1cnnn1	none (no result: CYP2C19 act, CYP2C9 act, CYP2C19 inhib, CYP2C9 inh)
C=CCn1c(SCn2nnc3ccccc3c2=O)nnc1-c1ccc(F)cc1	CYP2C19 inhib 99
Cc1nc2ncnn2c(C)c1Cc1ccc(Cl)cc1F	none (no result: CYP2C19 act, CYP2C9 act, Ecoli WT expand, CYP2C19 inhib, CYP2C9 inh)
O=c1cc(NCc2ccccc2)nc2n1CCCS2	none (no result: CYP2C19 act, CYP2C9 act, Ecoli WT expand, CYP2C19 inhib, CYP2C9 inh)
O=C(CN1CCC(n2nnc3cc(C(F)(F)F)ccc32)CC1)Nc1ccc2c(c1)CCC2	CYP2C19 inhib 54, CYP2C9 inh 79 (no result: Ecoli tolC)
O=C(NCCO)c1cccc(Nc2nc(-c3ccccc3)c3cc(Cl)ccc3n2)c1	none (no result: Ecoli tolC)
O=C(NC1CCCCC1)C(c1ccc(Cl)cc1)N(C(=O)c1cnccn1)c1ccc2c(c1)OCO2 (stereo unspecified)	none
O=C(CSc1nnc(Cc2cc(=O)[nH]c(=O)[nH]2)n1-c1ccc(F)cc1)NC1CCCC1	none
COc1cc(CNc2ccc3[nH]c(=O)[nH]c3c2)cc(Cl)c1OCC(=O)NC(C)(C)C	CYP2C19 inhib 81, CYP2C9 inh 71
N#Cc1cccc(NC(=O)COc2ccc(-n3ccnc3)cc2)c1	CYP2C19 inhib 100.0, CYP2C9 inh 98.6
Cc1onc(-c2ccccc2Cl)c1C(=O)Nc1c(C)n(C)n(-c2ccccc2)c1=O	none
Cc1ccc(Nc2nc(N)nc(CN3CCN(C)CC3)n2)cc1C	none
Cc1ccc(-n2ncc(C(=O)N3CCc4ccccc4C3)c2NC(=O)c2ccco2)cc1C	none (no result: CYP2C19 act, CYP2C9 act, Ecoli WT expand, CYP2C19 inhib, CYP2C9 inh)
O=C(OCc1cc2ccccc2[nH]c1=O)c1ccccn1	none

Source: PubChem (several laboratories)
